A selection: hits, their analogues and other compounds. The true share with any hit is near 3.7%.
KCNQ1 act: potentiators or activators of human KCNQ1 potassium channel. P51787. CHO-K1 KCNQ1, thallium flux FluxOR fluorescence; stronger effect = higher value. B-score at 10 µM. 0.35% of 310,000 active. AID 2648;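 active means fluorescence ratio B-score, a plate-corrected score, at least three library SD, with initial intensity B-score within 5 SD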
Target sequence (P51787 whole entry, looked up): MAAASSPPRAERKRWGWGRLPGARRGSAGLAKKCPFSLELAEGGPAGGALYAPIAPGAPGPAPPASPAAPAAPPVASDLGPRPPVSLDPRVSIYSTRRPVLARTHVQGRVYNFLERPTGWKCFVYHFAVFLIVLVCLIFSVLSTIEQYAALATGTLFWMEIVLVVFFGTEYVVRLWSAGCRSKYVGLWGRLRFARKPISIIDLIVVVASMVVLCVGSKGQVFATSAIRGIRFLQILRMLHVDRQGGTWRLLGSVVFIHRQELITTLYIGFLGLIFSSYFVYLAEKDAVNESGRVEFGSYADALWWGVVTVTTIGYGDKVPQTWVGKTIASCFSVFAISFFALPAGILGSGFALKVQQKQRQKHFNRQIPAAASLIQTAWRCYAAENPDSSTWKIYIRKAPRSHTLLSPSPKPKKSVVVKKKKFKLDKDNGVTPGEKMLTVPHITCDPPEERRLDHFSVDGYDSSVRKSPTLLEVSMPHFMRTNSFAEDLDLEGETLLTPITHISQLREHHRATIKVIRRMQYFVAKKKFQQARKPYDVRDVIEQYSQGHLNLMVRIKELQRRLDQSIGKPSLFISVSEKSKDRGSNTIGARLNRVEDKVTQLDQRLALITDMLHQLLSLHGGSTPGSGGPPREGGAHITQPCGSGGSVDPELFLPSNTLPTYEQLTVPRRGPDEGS
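Assay system: CHO-K1 cells stably expressing KCNQ1. Medium: assay buffer for compound exposure, DMSO matched across wells. Timing: 37 °C overnight plating, 90-min dark dye load, 20-min compound pretreatment. Signal: kinetic FluxOR fluorescence, 10 s baseline plus 110 s post-stimulus.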
KCNQ1 inh: inhibitors of human KCNQ1 potassium channel. P51787. CHO-K1 KCNQ1, FluxOR thallium flux fluorescence; stronger effect = higher value. B-score at 10 µM. 1.3% of 310,000 active;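 active means compounds whose thallium flux B-score, printed positive for inhibition, exceeds three library SD while starting fluorescence stays within three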;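 further: channel opened by potassium depolarization with thallium stimulus after 20 min compound exposure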
KCNK3 block: human KCNK3 channel inhibition, primary screen | O14649 | CHO-KCNK3 thallium flux, FluxOR fluorescence; stronger effect = lower value | B-score at 10 µM | 0.84% of 340,000 active | AID 602410;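 active means B-score under library mean minus 4 SD, starting fluorescence ratio at most library mean plus 5 SD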;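 further: more negative B-score means stronger inhibition of thallium flux through KCNK3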
hERG rescue: hERG (human) protection from proarrhythmic block. CHO-hERG, FluxOR thallium flux, dofetilide IC70 present. 0.51% of 310,000 active. activation (rescue from dofetilide block), less the hit threshold, % at 10 µM;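 active means activation above the mean of controls blocked by dofetilide plus 5 SD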;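 further: thallium influx through hERG after potassium depolarization seen as dye fluorescence rise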
Kir21 block: blocks the mouse Kir2.1 inward-rectifier potassium channel; P35561; HEK293-Kir2.1, FluxOR thallium flux fluorescence; stronger effect = lower value; B-score at 10 µM; 0.85% of 310,000 active;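 active means fluorescence ratio B-score at or below minus 3 SD of library scores, with starting-brightness B-score within 2 SD, cut at about -4.2 in these data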;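 further: channel flux triggered by added potassium and thallium sulfate stimulus; B-score of peak minus minimum fluorescence over baseline after thallium stimulus; more negative B-score means stronger Kir2.1 block with less thallium influx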
KCNK9 block: human KCNK9 channel inhibition; HEK293 KCNK9, FluxOR thallium flux fluorescence; stronger effect = lower value; B-score at 10 µM; Q9NPC2; 1.2% of 310,000 active;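 active means ratio B-score over 3 SD below the library mean, with starting fluorescence within 5 SD of its mean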;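 further: negative B-score means less thallium flux so channel inhibition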
KCNK9 inh conf: confirmation of human KCNK9 potassium channel inhibitors; shares compounds with KCNK9 block; HEK293 KCNK9 cells, FluxOR thallium flux fluorescence; inhibition, % at 10 µM; 43% of 4,900 active;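 active means thallium signal inhibited by more than 5 SD of the compound-free buffer control wells, on both duplicate plates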;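 further: 0% = assay buffer control wells without compound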
Kir2-1 spec: selectivity of KCNK9 modulators against mouse Kir2.1. shares compounds with KCNK9 block. Kir2.1 cells, FluxOR thallium flux fluorescence. inhibition, % at 10 µM. 4% of 4,900 active. AID 492993;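 active means thallium signal drop more than 5 SD beyond the mean of the no-compound control wells, seen in both duplicate plates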;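 further: signal is fluorescence rise after thallium addition divided by baseline fluorescence; plate controls were assay buffer only for no effect and full block by chlorpromazine control for full effect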
HEK293 Tl ctr: second check of KCNK9 modulator effects in non-induced HEK293 cells | shares compounds with KCNK9 block | FluxOR thallium flux | inhibition, % at 10 µM | 40% of 4,900 active | AID 492997;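 active means thallium signal drop beyond 5 SD of the untreated control mean, on both duplicate plates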;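 further: plate controls were buffer only IC0 wells for no effect and SID17386958 at its maximal inhibitory level for full effect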
* marks the source's active call; other numbers are inactive results; i = inactive; · = no result given.

SMILES	KCNQ1 act	KCNQ1 inh	KCNK3 block	hERG rescue	Kir21 block	KCNK9 block	KCNK9 inh conf	Kir2-1 spec	HEK293 Tl ctr
COC(=O)C1=COC(C)C2CN3CCc4c([nH]c5cc(OC)c(OC)cc45)C3CC12 (stereo not given)	i	i	i	-6.7	-0.03	i	·	·	·
CCOc1ccc(N2CC(C(=O)Nc3ccc4c(c3)OCCO4)CC2=O)cc1 (stereo not given)	i	i	i	-14.9	-0.08	i	·	·	·
CCOC(=O)C1=C(CSc2nc(-c3ccccc3)ccc2C#N)OC(N)=C(C#N)C1c1ccccc1 (stereo not given)	i	i	i	-11.7	1.42	-12.7*	47.0%*	i	38.0%*
Cc1cc(NC(=O)c2ccc(Cl)cc2)c(C)cc1O	i	i	i	-7.2	1.77	i	·	·	·
COc1ccc(CCNC(=O)C(=O)N2CCCCC2)cc1OC	i	i	i	-7.9	1.38	i	·	·	·
CC(C)c1ccc(NC(=O)C(=O)C2C(=O)Nc3ccccc32)cc1 (stereo not given)	i	i	i	-7.3	-0.27	i	·	·	·
COc1ccc(C(=O)/C=C/c2ccc(OCc3ccccc3)cc2)cc1CSCC(=O)O	i	i	i	-27.2	-1.72	i	·	·	·
COc1cc(NC(=O)CN(c2ccc(C)cc2)S(=O)(=O)c2c(C)noc2C)cc(OC)c1	i	i	i	-8.6	-0.67	i	·	·	·
COc1ccc(N2CCN(Cc3cc4c(cc3Br)OCCO4)CC2)cc1	i	i	i	-19.1	1.15	i	i	i	i
Cc1cc(C)n(CCCNC(=O)c2ccc(C)o2)n1	·	·	i	·	·	·	·	·	·
COc1ccc(/C=C(\NC(=O)c2ccccc2Cl)C(=O)NCCCC(=O)O)cc1	i	i	i	-7.5	0	i	·	·	·
O=C(Nc1cccc(Cl)c1N1CCCC1)c1ccc([N+](=O)[O-])o1	i	i	i	-5.4	0.81	-10*	34.0%*	i	28.5%*
COc1ccc(C(=O)Nc2ccccc2C(=O)N/N=C/c2cccc3ccccc23)cc1	i	i	i	-13.8	1	-8.45*	61.0%*	i	37.0%*
CCn1nc(NS(=O)(=O)c2ccc(NC(C)=O)cc2)c2cc3cc(C)ccc3nc21	i	i	i	-9.5	-0.51	i	·	·	·
CCOC(=O)c1c(CCl)nc2ccccc2c1-c1ccccc1	i	i	i	-11.1	-1.75	i	·	·	·
Cc1cc(C)c(OCC(=O)Nc2ccccc2N2CCOCC2)c(C)c1	i	i	-10*	-7.1	-2.02	-10.2*	i	i	48.5%*
Cc1ccc(-c2nn(-c3ccccc3)cc2/C=C2\SC(=S)N(CC(=O)O)C2=O)cc1	i	i	i	-11.2	-0.5	i	·	·	·
Cc1[nH]c(C)c(S(=O)(=O)NCc2ccc(F)cc2)c1C(=O)N1CCCC1	i	i	i	-7.4	-0.14	i	·	·	·
CCN(Cc1ccccc1)C(c1ccncc1)c1nnnn1C(C)(C)C (stereo not given)	i	i	i	0.2	-0.25	i	·	·	·
O=C(c1sc2ccccc2c1Cl)N1CCN(c2ccc(F)cc2)CC1	i	i	i	-0.6	0.4	i	i	i	i
O=C1C2C3C=CC(O3)C2C(=O)N1N=Cc1ccc2c(c1)OCO2 (stereo not given)	·	·	i	·	·	·	·	·	·
Cc1cc(C2=CC(C)(c3cc(C)oc3C)Nc3nc(C(F)(F)F)nn32)c(C)o1 (stereo not given)	i	i	·	-10.6	-1.69	i	·	·	·
N#CCSc1nc2c(c(=O)n1Cc1ccco1)C1(CCCC1)Cc1ccccc1-2	i	6*	i	-3.6	-1.65	-14.5*	54.5%*	i	33.0%*
CCCCN(C(=O)c1ccc(Br)o1)C1CCS(=O)(=O)C1 (stereo not given)	i	i	i	-9.7	0.36	i	·	·	·
CC(=O)Nc1ccc(NC(=O)CSc2nnc(-c3cccs3)n2N)cc1	i	i	i	-12.2	2.81	i	·	·	·
SMILES	KCNQ1 act	KCNQ1 inh	KCNK3 block	hERG rescue	Kir21 block	KCNK9 block	KCNK9 inh conf	Kir2-1 spec	HEK293 Tl ctr
Nc1ccccc1Sc1ccc(C(=O)c2ccccc2C(=O)O)cc1[N+](=O)[O-]	i	i	i	-6.0	0.66	i	·	·	·
CN(C(=O)COC(=O)CCc1c[nH]c2ccccc12)C(c1ccccc1)c1ccccc1	i	i	i	-12.1	0	-9.5*	43.5%*	i	27.5%*
CCOC(=O)C1CCN(CCCSc2ccc(C)cc2)CC1	i	i	i	-6.2	1.03	i	i	i	i
CN(CC(=O)Nc1ccc(Cl)c(Cl)c1)C(=O)C1CCC1	·	·	i	·	·	·	·	·	·
C=CSc1sc(Cl)c(N2CCOCC2)c1[N+](=O)[O-]	i	i	i	-6.3	-0.97	i	·	·	·
O=C(Cn1c(=O)c2c(ncn2C2CCCC2)n(Cc2ccccc2)c1=O)N1CCc2ccccc21	i	i	i	-10.1	0.13	i	i	i	i
COc1ccc(N2CCCn3c2nc2c3c(=O)n(Cc3ccc(C)cc3)c(=O)n2C)c(OC)c1	i	i	i	-6.7	2	i	i	i	i
Cc1ccnn1CCC(=O)N1CCCC(N2CCN(c3cccc(Cl)c3)CC2)C1 (stereo not given)	i	i	i	-7.7	-0.99	i	·	·	·
O=C(CSCc1ccc(Br)cc1)NCCc1ccccc1	i	i	i	-9.0	-4.8*	i	i	i	i
CCOC(=O)c1sc(=NC(=O)c2cccs2)n(C)c1C	i	i	i	-2.0	-0.26	i	·	·	·
CCOc1ccccc1C(=O)N[C@H](C(=O)OCc1cc([N+](=O)[O-])cc2c1OCOC2)C(C)C	i	i	i	-13.5	0.01	-10.1*	48.0%*	i	25.0%*
Cc1cccc(N2CCN(C(=O)Cc3ccc(Br)cc3)CC2)c1C	i	i	i	-16.6	-0.57	i	i	i	26.5%*
O=C(N/N=C/c1cc(Br)cc(Br)c1O)c1cccc(S(=O)(=O)N2CCOCC2)c1	i	i	i	-12.5	-0.21	-8.49*	59.0%*	i	68.0%*
